# Data reported in ChEMBL document CHEMBL3046613 (J Agric Food Chem, 2010).
# Counter-ions that a name gives are not always drawn.
# Columns and labels:
# Tobacco mosaic virus [1] = experiment: Antiviral activity against Tobacco mosaic virus (TMV) inoculated on fresh tobacco leaves followed by dipping into compound solution at 50 ug/mL for 20 min and measured 72 hr post compound treatment by half-leaf method; type: functional
# Method in brief: (§1)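 Half-leaf method. Fresh tobacco leaves at the 5-6 growth stage were inoculated by juice-leaf rubbing with TMV at 5.88 × 10-2 μg/mL. Leaves were cut into halves along the main vein. Each half was immersed for 20 min in compound solution or in double-distilled water, then cultured at 25 °C for 72 h. Each concentration was run at least three times.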
# Tobacco mosaic virus [2] = experiment: Antiviral activity against Tobacco mosaic virus (TMV) pre-treated with 100 ug/mL compound for 30 min followed by inoculation on left side of Nicotiana tabacum leaves assessed as virus inactivation effect measured 3 to 4 days post viral infection; type: functional
# Method in brief: (§2)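 TMV was mixed with an equal volume of compound solution for 30 min, then inoculated on the left half of N. tabacum L. leaves. A solvent-plus-virus mixture was inoculated on the right half as control. Local lesions were counted 3-4 days after inoculation. Each compound was run in three replicates.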
# Tobacco mosaic virus [3] = experiment: Antiviral activity against Tobacco mosaic virus (TMV) inoculated on whole Nicotiana tabacum leaves followed by smearing with 100 ug/mL compound solution on left side of leaves assessed as viral infection curative effect measured 3 to 4 days post viral infection; type: functional
# Method in brief: (§3)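 Whole growing N. tabacum L. leaves of the same age were dip-inoculated with TMV at 6.0 × 10-3 mg/mL.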
# Tobacco mosaic virus [4] = experiment: Antiviral activity against Tobacco mosaic virus (TMV) inoculated on fresh tobacco leaves followed by dipping into compound solution at 100 ug/mL for 20 min and measured 72 hr post compound treatment by half-leaf method; type: functional; method in brief: as §1
# Tobacco mosaic virus [5] = experiment: Antiviral activity against Tobacco mosaic virus (TMV) inoculated on fresh tobacco leaves followed by dipping into compound solution for 20 min and measured 72 hr post compound treatment by half-leaf method; type: functional, organism-based; method in brief: as §1
# Tobacco mosaic virus [6] = experiment: Antiviral activity against Tobacco mosaic virus (TMV) inoculated on fresh tobacco leaves followed by dipping into compound solution at 5 ug/mL for 20 min and measured 72 hr post compound treatment by half-leaf method; type: functional; method in brief: as §1
# Tobacco mosaic virus [7] = experiment: Antiviral activity against Tobacco mosaic virus (TMV) inoculated on fresh tobacco leaves followed by dipping into compound solution at 25 ug/mL for 20 min and measured 72 hr post compound treatment by half-leaf method; type: functional; method in brief: as §1
# Tobacco mosaic virus [8] = experiment: Antiviral activity against Tobacco mosaic virus (TMV) inoculated on 100 ug/mL compound smeared Nicotiana tabacum leaves assessed as protective effect against viral infection measured 3 to 4 days post viral infection; type: functional
# Method in brief: (§4)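 N. tabacum L. leaves of the same age were used. Compound solution was smeared on the left half and solvent control on the right half. Leaves were inoculated with TMV 12 h later.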
# Tobacco mosaic virus [9] = experiment: Antiviral activity against Tobacco mosaic virus (TMV) inoculated on fresh tobacco leaves followed by dipping into compound solution at 40 ug/mL for 20 min and measured 72 hr post compound treatment by half-leaf method; type: functional; details: for inhibition at 40 µg/mL: Tobacco mosaic virus; method in brief: as §1
# Tobacco mosaic virus [10] = experiment: Antiviral activity against Tobacco mosaic virus (TMV) pre-treated with 500 ug/mL compound for 30 min followed by inoculation on left side of Nicotiana tabacum leaves assessed as virus inactivation effect measured 3 to 4 days post viral infection; type: functional; method in brief: as §2
# Tobacco mosaic virus [11] = experiment: Antiviral activity against Tobacco mosaic virus (TMV) inoculated on fresh tobacco leaves followed by dipping into compound solution at 500 ug/mL for 20 min and measured 72 hr post compound treatment by half-leaf method; type: functional; method in brief: as §1
# Tobacco mosaic virus [12] = experiment: Antiviral activity against Tobacco mosaic virus (TMV) inoculated on 500 ug/mL compound smeared Nicotiana tabacum leaves assessed as protective effect against viral infection measured 3 to 4 days post viral infection; type: functional; method in brief: as §4
# Tobacco mosaic virus [13] = experiment: Antiviral activity against Tobacco mosaic virus (TMV) inoculated on whole Nicotiana tabacum leaves followed by smearing with 500 ug/mL compound solution on left side of leaves assessed as viral infection curative effect measured 3 to 4 days post viral infection; type: functional; method in brief: as §3
# Tobacco mosaic virus [14] = experiment: Antiviral activity against Tobacco mosaic virus (TMV) inoculated on fresh tobacco leaves followed by dipping into compound solution at 250 ug/mL for 20 min and measured 72 hr post compound treatment by half-leaf method; type: functional; method in brief: as §1
# Tobacco mosaic virus [15] = experiment: Antiviral activity against Tobacco mosaic virus (TMV) inoculated on fresh tobacco leaves followed by dipping into compound solution at 125 ug/mL for 20 min and measured 72 hr post compound treatment by half-leaf method; type: functional; method in brief: as §1
smiles,measurement,setting,value
CC1(C)C2CC[C@]1(S(=O)(=O)O)C(=O)C2.COc1cc2c3c(c4cc(OC)c(OC)cc4c2cc1OC)CN1CCCC1C3 (stereo unspecified),inhibition at 50 µg/mL,Tobacco mosaic virus [1],60.6%
same,Activity,Tobacco mosaic virus [2],55.6%
same,Activity,Tobacco mosaic virus [3],65.5%
same,inhibition at 100 µg/mL,Tobacco mosaic virus [4],73.9%
same,EC50,Tobacco mosaic virus [5],23.6 µg/mL
same,inhibition at 5 µg/mL,Tobacco mosaic virus [6],32.3%
same,inhibition at 25 µg/mL,Tobacco mosaic virus [7],42.4%
same,Activity,Tobacco mosaic virus [8],47.7%
COc1cc(/C=C/C(=O)O)ccc1O.COc1cc2c3c(c4cc(OC)c(OC)cc4c2cc1OC)CN1CCCC1C3 (stereo unspecified),inhibition at 50 µg/mL,Tobacco mosaic virus [1],68.5%
same,Activity,Tobacco mosaic virus [2],51.1%
same,Activity,Tobacco mosaic virus [3],13.8%
same,inhibition at 100 µg/mL,Tobacco mosaic virus [4],72.2%
same,EC50,Tobacco mosaic virus [5],40.3 µg/mL
same,inhibition at 5 µg/mL,Tobacco mosaic virus [6],15.7%
same,inhibition at 25 µg/mL,Tobacco mosaic virus [7],18.5%
same,Activity,Tobacco mosaic virus [8],45.5%
COc1cc2c3c(c4cc(OC)c(OC)cc4c2cc1OC)CN1CCCC1C3.O=C(O)CC(O)(CC(=O)O)C(=O)O (stereo unspecified),inhibition (INH),Tobacco mosaic virus [9],65.2%
COc1cc2c3c(c4cc(OC)c(OC)cc4c2cc1OC)CN1CCCC1C3.O=C(O)c1cc(S(=O)(=O)O)ccc1O (stereo unspecified),inhibition at 50 µg/mL,Tobacco mosaic virus [1],79.9%
same,Activity,Tobacco mosaic virus [2],42.2%
same,Activity,Tobacco mosaic virus [3],62.1%
same,inhibition at 100 µg/mL,Tobacco mosaic virus [4],92.8%
same,EC50,Tobacco mosaic virus [5],21.3 µg/mL
same,inhibition at 5 µg/mL,Tobacco mosaic virus [6],15.6%
same,inhibition at 25 µg/mL,Tobacco mosaic virus [7],35.7%
same,Activity,Tobacco mosaic virus [8],38.6%
COc1ccc2c3c(c4cc(OC)c(OC)cc4c2c1)CC1CCCN1C3 (racemic) [(+/-)-ANTOFINE],inhibition at 50 µg/mL,Tobacco mosaic virus [1],69.7%
same,Activity,Tobacco mosaic virus [2],66.3%
same,Activity,Tobacco mosaic virus [3],54.4%
same,inhibition at 100 µg/mL,Tobacco mosaic virus [4],80.7%
same,EC50,Tobacco mosaic virus [5],< 25 µg/mL
same,inhibition at 5 µg/mL,Tobacco mosaic virus [6],56.7%
same,inhibition at 25 µg/mL,Tobacco mosaic virus [7],68.8%
same,Activity,Tobacco mosaic virus [8],26.7%
COc1ccc2c3c(c4cc(OC)c(OC)cc4c2c1)CN1CCCC1C3 (racemic) [(+/-)-DEOXYTYLOPHORININE],inhibition at 50 µg/mL,Tobacco mosaic virus [1],66.7%
same,Activity,Tobacco mosaic virus [2],67.4%
same,inhibition at 40 µg/mL,Tobacco mosaic virus [9],79.2%
same,Activity,Tobacco mosaic virus [3],26.1%
same,inhibition at 100 µg/mL,Tobacco mosaic virus [4],75%
same,EC50,Tobacco mosaic virus [5],< 25 µg/mL
same,inhibition at 25 µg/mL,Tobacco mosaic virus [7],65%
same,Activity,Tobacco mosaic virus [8],60%
CNCC(=O)N[C@@H](CO)C(=O)N[C@H]1[C@H](O)[C@@H](O)[C@H](n2ccc(N)nc2=O)O[C@@H]1C(N)=O [NINGNANMYCIN],Activity,Tobacco mosaic virus [10],50.5%
same,inhibition at 500 µg/mL,Tobacco mosaic virus [11],59.3%
same,EC50,Tobacco mosaic virus [5],440 µg/mL
same,Activity,Tobacco mosaic virus [12],51.3%
same,Activity,Tobacco mosaic virus [13],23%
same,inhibition at 25 µg/mL,Tobacco mosaic virus [7],28.2%
same,inhibition at 250 µg/mL,Tobacco mosaic virus [14],42.1%
same,inhibition at 125 µg/mL,Tobacco mosaic virus [15],27%
COc1cc2c3c(c4cc(OC)c(OC)cc4c2cc1OC)CN1CCCC1C3 (stereo unspecified) [TYLOPHORINE 2-HYDROXYSUCCINIC ACID SALT],inhibition at 40 µg/mL,Tobacco mosaic virus [9],69.1%
COc1cc2c3c(c4cc(OC)c(OC)cc4c2cc1OC)CN1CCCC1C3.Nc1ccc(S(=O)(=O)O)cc1 (stereo unspecified) [TYLOPHORINE P-AMINOBENZENESULFONIC ACID SALT],inhibition at 50 µg/mL,Tobacco mosaic virus [1],74.3%
same,Activity,Tobacco mosaic virus [2],75.6%
same,Activity,Tobacco mosaic virus [3],34.5%
same,inhibition at 100 µg/mL,Tobacco mosaic virus [4],80.9%
same,EC50,Tobacco mosaic virus [5],14.3 µg/mL
same,inhibition at 5 µg/mL,Tobacco mosaic virus [6],31.4%
same,inhibition at 25 µg/mL,Tobacco mosaic virus [7],58.8%
same,Activity,Tobacco mosaic virus [8],38.6%
COc1cc2c3c(c4cc(OC)c(OC)cc4c2cc1OC)CN1CCCC1C3.O=C(O)c1ccc(O)cc1 (stereo unspecified) [TYLOPHORINE P-HYDROXYBENZOIC ACID SALT],inhibition at 50 µg/mL,Tobacco mosaic virus [1],70%
same,Activity,Tobacco mosaic virus [2],60.9%
same,Activity,Tobacco mosaic virus [3],42.9%
same,inhibition at 100 µg/mL,Tobacco mosaic virus [4],84.9%
same,EC50,Tobacco mosaic virus [5],7.7 µg/mL
same,inhibition at 5 µg/mL,Tobacco mosaic virus [6],50%
same,inhibition at 25 µg/mL,Tobacco mosaic virus [7],54.7%
same,Activity,Tobacco mosaic virus [8],54.9%
